Assay results: article PMC6943944 (Journal of medicinal chemistry, 2019)
In brackets after ≈: the same amount, converted by molar mass.

Experiments:
[1] = Biodistribution of 67Ga complexes in naive mice; format: in vivo; details: naive female CBJ mice (n = 3), intravenous, 0.8–1.2 MBq, 1 h p.i.
Procedure, shortened: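 Naive female CBJ mice (8–10 weeks) received 0.8–1.2 MBq of 67Ga complex via tail-vein catheter. The complex was formed from 67GaCl3 (derived from 67Ga-citrate) and ligand in HEPES at pH 7.4, with labelling checked by radio-HPLC. A 67Ga-citrate group was also dosed. At 1 h p.i. mice were killed, organs harvested and gamma-counted (% ID/g), and urine metabolites analysed by radio-HPLC.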

[2] = system: E. coli AN193; assay: MIC assay in E. coli AN193; format: cell-based, Escherichia coli; details: E. coli AN193 carrying a mutation of the FhuA gene; compared with wt E. coli K12
[3] = system: E. coli K12; assay: MIC assay in E. coli K12 in iron-deficient; format: cell-based; details: Escherichia coli, K12, 18 h, read-out: MIC90 (+DP)
[4] = system: S. aureus RN4220; assay: Growth inhibition; format: cell-based, Staphylococcus aureus; details: for MIC90: Staphylococcus aureus, RN4220, 18 h, read-out: MIC90 S. aureus RN4220
[5] = system: P. aeruginosa PA01; assay: Growth inhibition; format: cell-based, Pseudomonas aeruginosa; details: for MIC90: Pseudomonas aeruginosa, PA01, 18 h, read-out: MIC90 P. aeruginosa PA01
Procedure, shortened: (§1)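 Broth microdilution in cation-adjusted Mueller–Hinton II broth made iron-deficient with 2,2′-bipyridine. Test compound stock was 0.3 mM in sterile water, with concentration verified by ICP-OES/UV–vis. Serial dilutions gave a final range of 0.3 × 10−4 to 1.56 × 10−12 M, with diluted inoculum added. Ciprofloxacin served as comparator. Incubation was 18 h at 37 °C with absorbance read. MIC was the lowest concentration giving ≥90% growth inhibition relative to negative-control wells.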

[6] = system: K. pneumoniae CRE-11; assay: Growth inhibition; format: cell-based, Klebsiella pneumoniae; details: for MIC90: Klebsiella pneumoniae, CRE11, 18 h, read-out: MIC90 K. pneumoniae CRE-11
Procedure, shortened: as §1

[7] = system: E. coli K12; assay: Challenge MIC assay in E. coli with 100-fold excess Fe-siderophore; format: cell-based, Escherichia coli; details: for MIC90: Escherichia coli, K12, 18 h, read-out: MIC90 (+DP, +100× Fe siderophore)
[8] = cited from earlier work

Molecule: O=C([O-])CC(O)(CC(=O)[O-])C(=O)[O-].[67Ga+3] [^67Ga-citrate]
- clearance route from biodistribution (in words) [1]: predominantly renal clearance

Molecule: CC(=O)N(O)CCCCCNC(=O)CCC(=O)N(O)CCCCCNC(=O)CCC(=O)N(O)CCCCCNC(=O)CCC(=O)N1CCN(c2cc3c(cc2F)c(=O)c(C(=O)O)cn3C2CC2)CC1 [apo D1, 7-{4-[4-(5-{N-4-[5-(N-4-{5-[N-Acetyl-(hydroxyamino)]pentylamino}−4-oxobutyry(hydroxyamino))pentyl-amino]-4-oxobutyryl(hydroxyamino)}pentylamino)-4-oxobutyryl]-1-piperazinyl}−1-cyclopropyl-6-fluoro-4-oxo-1H-quinoline-3-carboxylic Acid]
- growth inhibitory activity in E. coli AN193 (in words) [2]: retain comparable MIC values

Molecule: CC(=O)N(O)CCCC(N)C(=O)NC(CCCN(O)C(C)=O)C(=O)NC(CCCN(O)C(C)=O)C(=O)NCCC(=O)N1CCN(c2cc3c(cc2F)c(=O)c(C(=O)O)cn3C2CC2)CC1 (centres unmarked) [apo D2, 7-[4-(3-{5-[N-Acetyl(hydroxyamino)]-2-{5-[N-acetyl(hydroxyamino)]-2-{5-[N-acetyl(hydroxyamino)]-2-aminovalerylamino}-valerylamino}valerylamino}propionyl)-1-piperazinyl]-1-cyclopropyl-6-fluoro-4-oxo-1H-quinoline-3-carboxylic Acid]
- growth inhibitory activity in E. coli AN193 (in words) [2]: completely muted
- MIC90 [3]: 0.23 µM (≈ 0.211 µg/mL)
- MIC90 [4]: 15 µM (≈ 13.8 µg/mL)
- MIC90 [5]: 7.5 µM (≈ 6.89 µg/mL)
- MIC90 [6]: > 100 µM
- MIC90 [7]: > 100 µM

Molecule: O=C(O)c1cn(C2CC2)c2cc(N3CCNCC3)c(F)cc2c1=O [ciprofloxacin]
- MIC90 [3]: 0.2 µM (≈ 0.0663 µg/mL)
- MIC90 [4]: 1.9 µM (≈ 0.63 µg/mL)
- MIC90 [5]: 0.94 µM (≈ 0.311 µg/mL)
- MIC90 [6]: 3.12 µM (≈ 1.03 µg/mL)
- impact of 100× Fe–DFO or 100× Fe–LDFC on potency (in words) ([7]; E. coli, challenge MIC assay): no impact
- MIC90 [7]: 0.23 µM (≈ 0.0762 µg/mL)

Molecule: CC(=O)N(O)CCCCCNC(=O)CCC(=O)N(O)CCCCCNC(=O)CCC(=O)N(O)CCCCCN [desferrioxamine (DFO), desferrioxamine]
- log Ka of the gallium complex [8]: 28.65

Molecule: albomycin [Fe-D3 (albomycin)]
- growth inhibitory activity in E. coli AN193 (in words) [2]: completely muted
- MIC90 S. aureus RN4220 ([4]; wild-type S. aureus RN4220, iron-limiting conditions, 37 °C, 18 h): 0.94 µM
- MIC90 P. aeruginosa PA01 ([5]; wild-type P. aeruginosa PA01, iron-limiting conditions, 37 °C, 18 h): >30 µM
- MIC90 K. pneumoniae CRE-11 ([6]; carbapenem resistant K. pneumoniae CRE-11, iron-limiting conditions, 37 °C, 18 h): 0.00023 μM
- growth inhibitory activity in K. pneumoniae (in words) ([6]; carbapenem resistant K. pneumoniae, iron-limiting conditions): exceptional potency
